# Screens deposited in PubChem BioAssay by The Scripps Research Institute Molecular Screening Center.
# V1aR counter – agonists of human V1a receptor, primary screen, counter-screen for OXTR agonist project, fluorescence, CHO-V1R cells; Vasopressin V1a receptor (Homo sapiens), P37288; Fluo-8 calcium fluorescence, agonist mode; 0% DMSO, 100% 3 nM vasopressin; activation, % at 3 µM; hit rate 0.25% among 320,000;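 active = activation above the mean activation of all tested compounds plus 3 SD, per screening run, cut at about 20% in these data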;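 note: signal is peak over basal fluorescence ratio across a 100 second FLIPR read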
# Target sequence (P37288 whole entry, looked up): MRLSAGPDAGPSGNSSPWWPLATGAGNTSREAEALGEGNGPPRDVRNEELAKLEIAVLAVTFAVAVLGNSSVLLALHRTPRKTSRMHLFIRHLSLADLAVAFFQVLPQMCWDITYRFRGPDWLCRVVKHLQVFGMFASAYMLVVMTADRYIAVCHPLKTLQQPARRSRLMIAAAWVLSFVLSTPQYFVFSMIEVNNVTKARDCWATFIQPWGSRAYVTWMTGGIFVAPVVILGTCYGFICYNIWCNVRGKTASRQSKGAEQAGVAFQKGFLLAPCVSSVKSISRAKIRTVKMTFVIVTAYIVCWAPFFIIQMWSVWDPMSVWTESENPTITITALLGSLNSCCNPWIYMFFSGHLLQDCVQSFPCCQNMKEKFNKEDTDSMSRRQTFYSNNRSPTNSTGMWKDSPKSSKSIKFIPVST
# TRPML3 agonist – human TRPML3 channel agonists, primary screen, cell-based, HEK293 TRPML3-YFP, Fluo-8 calcium fluorescence, 3 µM; Mucolipin-3 (Homo sapiens), Q8TDD5; 100% = the carbachol control signal; activation, % at 3 µM; hit rate 0.29% among 220,000; AID 1448, 2008;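 active = activation above its plate's cutoff, the mean activation of the plate's test wells plus 3 SD, cut at about 12% in these data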;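 note: 0% = DMSO only wells and 100% = carbachol wells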
#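 Material: TRPML3-YFP stable HEK293 cells | Dosing: One concentration, 3 µM nominal, 0.3% DMSO | Timing: 125 s total fluorescence read per well | Technique: Fluo-8 calcium dye fluorescence, ex 470-495, em 515-575 nm | Measure: Percent activation from peak-to-basal fluorescence ratio, scaled between DMSO and carbachol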
# OXTR potentiate – human OXTR potentiators, primary screen, fluorescence, CHO-OTR cells, Fluo-8 calcium. AID 2445, 2010. activation, % at 3 µM. Fluo-8 calcium fluorescence, potentiator mode; 0% = oxytocin EC15, 100% = EC100. hit rate 0.061% among 320,000;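 active = activation above that plate's cutoff, the mean activation of tested compounds plus 3 SD, cut at about 6.6% in these data, passing the limit was not always enough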;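 note: 100% uses oxytocin at 75 nM as the full agonist control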
#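 test system = CHO-OTR cells, human receptor | compound = single-point 3.0 µM | schedule = 6 min compound pre-incubation at room temperature, 100 s kinetic read | signal = Fluo-8 no-wash calcium dye fluorescence, excitation 470-495 nm, emission 515-575 nm | repeats = single well per compound, singlicate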
# OXTR ag – human OXTR agonists, primary screen, fluorescence, CHO-OTR cells, Fluo-8 calcium; hit rate 0.32% among 320,000; Fluo-8 calcium fluorescence; normalized: DMSO 0%, oxytocin 100%; activation, % at 3 µM; AID 2435, 2010; Oxytocin receptor (Homo sapiens), P30559;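 active = activation above the mean of all tested compounds plus 3 SD, cutoff set per screening run, cut at about 20% in these data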;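 note: peak over basal fluorescence ratio from a 100 s FLIPR kinetic read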
# zfTRPN1 agonist – zebrafish TRPN1 channel agonists, primary screen, cell-based, HEK293, calcium fluorescence. HEK293 zebrafish TRPN1-YFP, Fluo-8 calcium fluorescence; 100% = response to 87 µM carbachol. activation, % at 3 µM. hit rate 0.18% among 220,000. AID 1424, 2008;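 active = activation above its plate's cutoff, the mean activation of test wells on that plate plus 3 SD, cut at about 19% in these data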;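 note: 0% = DMSO alone and 100% = 87 µM carbachol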
#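 Material: zebrafish TRPN1-YFP in HEK293 cells. Doses: one dose of 3 µM, 0.3% DMSO. Incubation: dye 1 h 37 °C plus 30 min RT. Measured by: intracellular calcium fluorescence with Fluo-8.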
# The depositor's hits bear a star; nt = no result shown. The list is not random: actives were taken first. Their share in the collection is about 0.55%.
SMILES,V1aR counter,TRPML3 agonist,OXTR potentiate,OXTR ag,zfTRPN1 agonist
CCOC(=O)c1nn(-c2ccccc2)c2nnc(Cc3ccc(C)cc3)c(=O)n12,0.2,0.2,12.2*,-2.8,0.1
CCc1ccccc1NC(=O)CNC(=O)CSC(=S)N1CCCC1,0.7,nt,-9.5,-1.0,nt
CC(=O)[C@]1(O)Cc2c(O)c3c(c(O)c2[C@@H](O[C@H]2C[C@H](N)[C@H](O)[C@H](C)O2)C1)C(=O)c1ccccc1C3=O,40.5*,nt,-16.2,77.3*,nt
CCN(CC)c1ccc2cc(-c3nnc(-c4ccc(Br)cc4)o3)c(=O)oc2c1,nt,4.5,nt,nt,5.5
CCCCc1ccc(N/C(N)=N/c2nc(C)cc(C)n2)cc1,61.5*,80.1*,-19.9,57.5*,108.6*
C[C@H](CO)N1C[C@H](C)[C@@H](CN(C)Cc2ccncc2)Oc2ccc(NC(=O)Cn3cnnn3)cc2C1=O,0.1,nt,-7.2,-0.2,nt
COc1ccc(C(=O)/C=C2\Sc3ccccc3N2C)cc1,-0.9,-0.9,-5.3,-1.3,-2.1
C=CCOc1ccccc1CN(C(=O)CCl)c1ccc2c(c1)OCO2,-0.1,nt,1.0,-0.6,nt
CN(Cc1ccccn1)C(=O)C1CCC(=O)N(CCc2ccc(Cl)cc2)C1 (stereo not given),0.2,nt,-10.7,-0.5,nt
CC(C)C1CCC(C(=O)N[C@H](Cc2ccccc2)C(=O)O)CC1 (stereo not given in full),0.5,0.9,-4.3,0.2,0.3
O=[N+]([O-])c1ccc(/C=C/C2=NN(c3ccccc3)C(c3ccco3)C2)cc1 (stereo not given),26.8*,1.8,-10.5,33.6*,6.4
COc1ccc2[nH]c3c(NCCC4=CCCCC4)ncnc3c2c1,nt,8.8,nt,nt,19.6*
Cc1cc(C)c(S(=O)(=O)c2cccc(Cl)c2)c(=O)[nH]1,1.1,nt,-0.3,-0.1,nt
O=C(NCc1ccc(F)cc1)C1CC(=O)N(C2CCCCC2)C1 (stereo not given),0.8,nt,-5.2,0.4,nt
CN(C)c1ccc(/C=C/C(=O)c2cccnc2)cc1,86.0*,33.5*,-18.9,90.1*,42.5*
O=C(Nc1ccncc1)c1cc(S(=O)(=O)N2CCOCC2)ccc1Cl,0.8,nt,-1.8,0.6,nt
COc1ccc(C(=O)N2CCN(c3ccccc3Cl)CC2)cc1S(=O)(=O)NC1CC1,2.0,nt,-8.5,1.1,nt
CC1(C)Cc2cccc(Oc3ccc(S(=O)(=O)N4CCCC4)cn3)c2O1,-0.8,1.7,-8.8,-1.9,-1.2
CC(C(=O)NCc1ccco1)n1ccc2cc(S(=O)(=O)N3CCCCC3)ccc21 (stereo not given),8.2,nt,-5.8,6.3,nt
CC(=O)c1sc2nsc(SCCN3CCCCC3)c2c1N,1.0,0.7,1.1,1.8,2.1
CN(C)c1ccc(/C=C2\Oc3ccc(C#Cc4cccc(N)c4)cc3C2=O)cc1,41.4*,nt,-12.7,41.4*,nt
CCOc1ccc(NS(=O)(=O)c2ccc(C(=O)N3CCCCCC3)cc2)cc1,16.8,nt,-24.4,15.1,nt
Cc1ccc(S(=O)(=O)Nc2cccc(C(=O)NC3CCN(Cc4ccccc4)CC3)c2)cc1F,2.0,nt,-17.6,1.9,nt
CCOC(=O)c1c(C)[nH]c(C(=O)OCC(=O)c2ccc3c(c2)NC(=O)CO3)c1C,-0.4,nt,-2.3,0.5,nt
Cc1ccc(S(=O)(=O)N/N=C/c2ccc(OC3CSC3)cc2)cc1,40.1*,13.3*,-29.2,23.5*,19.6*
N#C/C(=C\c1ccc(N2CCCCC2)o1)C(=O)Nc1cccc(Br)c1,199.0*,13.8*,-20.7,186.7*,20.1*
CC(C)S(=O)(=O)c1csc(NC(=O)Nc2ccc(Cl)cc2)c1,17.3,6.6,-18.1,10.4,21.2*
N=C1/C(=C\c2coc3ccccc3c2=O)C(=O)N=C2SC(c3ccncc3)=NN12,98.3*,33.7*,-8.3,92.2*,61.1*
O=C(NC(=S)Nc1ccc2oc(=O)ccc2c1)c1cccc(Cl)c1,0.4,nt,-4.3,0.7,nt
Cc1c2cc(O)c(=O)cc-2oc2cc(O)c(O)cc12,7.8,2.9,-13.6,67.9*,1.3
